Data: ChEMBL document CHEMBL3351267, “Curcuminoid derivatives enhance telomerase activity in an in vitro TRAP assay” (Bioorg Med Chem Lett, 2014)
Active and inactive are the calls of the source. The rule behind the calls is not given here.

How the values were obtained:
[1] = target: Telomerase reverse transcriptase (Homo sapiens) (UniProt O14746); experiment: Activation of human telomerase activity expressed in HEK293T cells incubated for 30 mins by modified TRAP assay; assay type: cell-based; details: HEK-293T
How it was run: (§1)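 Telomerase came from crude lysate of HEK293T cells transfected with hTERT and hTR plasmids. MTS primer and compound were incubated in telomerase reaction buffer at 30 °C for 30 min, then removed by two phenol–chloroform extractions. Products were ethanol-precipitated, PCR-amplified with FAM-tagged primer, run on 8% non-denaturing acrylamide and phosphorimaged. Accumulated product intensity was averaged over three independent experiments.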

[2] = target: Telomerase reverse transcriptase (Homo sapiens) (UniProt O14746); experiment: Activation of human telomerase activity expressed in HEK293T cells assessed as increase in telomer products length at 40 uM by modified TRAP assay and phosphorimage analysis; assay type: cell-based; details: HEK-293T, TDE = time-dependent effect
How it was run: (§2)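 This was a time course at 40 µM compound, with the compound-free set run in parallel. The telomerase source was lysate of HEK293T cells transfected with hTERT/hTR. Reactions ran at 30 °C, and 100 µl was withdrawn at set times and heat-stopped at 95 °C for 10 min. Products were purified, PCR-amplified with FAM primer, and separated on 8% non-denaturing gel with phosphorimaging. Intensities came from three independent experiments.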

Thermus aquaticus = experiment: Inhibition of Thermus aquaticus DNA polymerase at 5 uM
[3] = target: Telomerase reverse transcriptase (Homo sapiens) (UniProt O14746); experiment: Activation of human telomerase activity expressed in HEK293T cells incubated for 30 mins by modified TRAP assay and phosphorimage analysis; assay type: cell-based; details: HEK-293T; how it was run: as §1
[4] = target: Telomerase reverse transcriptase (Homo sapiens) (UniProt O14746); experiment: Activation of human telomerase activity expressed in HEK293T cells assessed as increase in telomer products intensity at 40 uM by modified TRAP assay and phosphorimage analysis; assay type: cell-based; details: HEK-293T, TDE = time-dependent effect; how it was run: as §2
[5] = target: Telomerase reverse transcriptase (Homo sapiens) (UniProt O14746); experiment: Activation of human telomerase activity expressed in HEK293T cells at 60 uM incubated for 30 mins by modified TRAP assay; assay type: cell-based; details: HEK-293T; how it was run: as §1
[6] = target: Telomerase reverse transcriptase (Homo sapiens) (UniProt O14746); experiment: Activation of human telomerase activity expressed in HEK293T cells assessed as increase in telomer products intensity incubated for 30 mins by modified TRAP assay; assay type: cell-based; details: HEK-293T; how it was run: as §1
[7] = target: Telomerase reverse transcriptase (Homo sapiens) (UniProt O14746); experiment: Activation of human telomerase activity expressed in HEK293T cells assessed as increase in telomer products length incubated for 30 mins by modified TRAP assay; assay type: cell-based; details: HEK-293T; how it was run: as §1
[8] = target: Telomerase reverse transcriptase (Homo sapiens) (UniProt O14746); experiment: Activation of human telomerase activity expressed in HEK293T cells at 60 uM incubated for 30 mins by modified TRAP assay and phosphorimage analysis; assay type: cell-based; details: HEK-293T; how it was run: as §1
[9] = target: Telomerase reverse transcriptase (Homo sapiens) (UniProt O14746); experiment: Activation of human telomerase activity expressed in HEK293T cells at 20 to 60 uM incubated for 30 mins by modified TRAP assay; assay type: cell-based; details: HEK-293T; how it was run: as §1

Telomerase reverse transcriptase (Homo sapiens), sequence (O14746 whole entry): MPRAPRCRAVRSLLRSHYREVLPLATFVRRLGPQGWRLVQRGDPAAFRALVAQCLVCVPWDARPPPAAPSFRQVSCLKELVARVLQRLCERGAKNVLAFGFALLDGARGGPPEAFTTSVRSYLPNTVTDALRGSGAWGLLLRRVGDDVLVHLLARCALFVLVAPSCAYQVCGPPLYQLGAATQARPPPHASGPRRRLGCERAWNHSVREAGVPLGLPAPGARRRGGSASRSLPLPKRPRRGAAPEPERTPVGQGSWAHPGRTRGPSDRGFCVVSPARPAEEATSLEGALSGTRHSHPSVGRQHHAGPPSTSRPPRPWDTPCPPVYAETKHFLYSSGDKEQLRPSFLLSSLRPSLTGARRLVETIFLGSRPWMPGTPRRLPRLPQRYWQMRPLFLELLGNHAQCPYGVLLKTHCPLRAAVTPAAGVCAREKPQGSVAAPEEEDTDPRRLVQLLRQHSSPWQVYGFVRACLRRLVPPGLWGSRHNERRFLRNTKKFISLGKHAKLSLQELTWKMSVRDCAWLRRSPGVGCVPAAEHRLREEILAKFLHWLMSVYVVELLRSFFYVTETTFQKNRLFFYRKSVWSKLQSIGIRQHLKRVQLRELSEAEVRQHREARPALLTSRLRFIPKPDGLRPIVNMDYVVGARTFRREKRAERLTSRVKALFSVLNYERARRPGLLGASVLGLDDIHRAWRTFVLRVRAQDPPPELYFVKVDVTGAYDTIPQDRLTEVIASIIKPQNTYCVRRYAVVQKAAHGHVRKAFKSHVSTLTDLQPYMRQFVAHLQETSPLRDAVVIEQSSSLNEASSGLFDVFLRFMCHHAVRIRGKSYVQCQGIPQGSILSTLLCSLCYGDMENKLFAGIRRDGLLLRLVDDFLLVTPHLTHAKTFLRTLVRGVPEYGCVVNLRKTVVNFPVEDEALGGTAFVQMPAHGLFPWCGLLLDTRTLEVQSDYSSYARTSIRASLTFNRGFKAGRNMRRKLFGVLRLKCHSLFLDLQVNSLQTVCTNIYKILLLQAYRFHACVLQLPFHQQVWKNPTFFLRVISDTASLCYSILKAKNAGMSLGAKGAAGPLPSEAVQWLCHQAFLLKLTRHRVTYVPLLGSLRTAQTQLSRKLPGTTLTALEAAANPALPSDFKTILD

Compound	Activity [1]	fold change (FC) [5]	further results
COc1cc(/C=C/C(=O)CC(=O)/C=C/c2ccc(OCCCCC[n+]3ccccc3)c(OC)c2)ccc1OCCCCC[n+]1ccccc1	Dose-dependent effect	5	Activity [2]: tde; inhibition (Thermus aquaticus): Active; Activity [3]: Dose-dependent effect; Activity [4]: tde; Activity [6]: Dose-dependent effect; Activity [7]: Dose-dependent effect; fold change (FC) [8]: < 5
COc1cc(/C=C/C(O)=C/C(=O)/C=C/c2ccc(O)cc2)ccc1O	inactive	–	–
COc1cc(CC/C=C/C(=O)CCc2ccc(OCCCCC[n+]3ccccc3)c(OC)c2)ccc1OCCCCC[n+]1ccccc1	–	–	Activity [9]: inactive
COc1cc(/C=C/C(=O)CC(=O)/C=C/c2ccc(OCCCCC[n+]3ccccc3)cc2)ccc1O	–	3	–
O=C(/C=C/c1ccc(O)cc1)CC(=O)/C=C/c1ccc(O)cc1	inactive	–	–
COc1cc(/C=C/c2cc(/C=C/c3ccc(OCCCCC[n+]4ccccc4)c(OC)c3)on2)ccc1OCCCCC[n+]1ccccc1	–	3	–
COc1cc(/C=C/C(=O)CC(=O)/C=C/c2ccc(O)cc2)ccc1OCCCCC[n+]1ccccc1	–	3	–

The next lines start with results.

Activity [1]	fold change (FC) [5]	Compound	further results
inactive	–	COc1cc(/C=C/C(=O)CC(=O)/C=C/c2ccc(OCCO)c(OC)c2)ccc1OCCO	–
inactive	–	COc1cc(/C=C/C(=O)CC(=O)/C=C/c2ccc(O)c(OC)c2)ccc1O	–
inactive	–	COc1cc(CCC(=O)CC(=O)CCc2ccc(O)c(OC)c2)ccc1O	–
inactive	–	COc1cc(CCC(O)CC(O)CCc2ccc(O)c(OC)c2)ccc1O (stereo not given)	–
–	3	COc1cc(/C=C/C(=O)CC(=O)/C=C/c2ccc(OCCCCC[n+]3ccccc3)c(OC)c2)ccc1O	–
